Values after ≈ are worked out from the molar mass of the structure shown.

The subject of assay [1] is Escherichia coli. Nature of the assay: Antibacterial activity against Escherichia coli D22 incubated for 20 hrs by microdilution assay. It counts as functional. The note with it: D22, 20 h. Put shortly:
(§1)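 Broth microdilution in LB medium with 5% DMSO. Overnight cultures (LB, 37 °C, 200 rpm) were diluted 1:100 in fresh LB. Compounds were added from a twofold DMSO dilution series (5.12 mM to 20 nM stock), giving 256 μM to 1 nM final. Plates were shaken 20 h at 37 °C, 200 rpm. MIC was the lowest concentration with no visible growth.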
Background: Broth dilution looks for growth in wells or tubes with falling amounts of substance.

Assay [2] deals with Escherichia coli. As to the kind of experiment: Antibacterial activity against Escherichia coli D22 incubated overnight by agar disk diffusion clearance assay. It counts as functional. Summed up: (§2)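 Agar disc diffusion. 150 µL of an overnight LB culture (37 °C, 200 rpm) was spread on LB agar. 6 mm filter discs were loaded with 15 µL of 10 mM compound in DMSO, with DMSO and CHIR-090 discs as controls. Plates were incubated overnight at 37 °C and the diameter of the growth-inhibition zone was measured. Values are mean ± SD of three independent experiments.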
(A growth-free zone around the sample is the usual read-out of agar diffusion tests.)

The subject of assay [3] is Escherichia coli. Nature of the assay: Antibacterial activity against Escherichia coli BL21(DE3) incubated for 20 hrs by microdilution assay. It counts as functional. Summed up: as §1
In assay [4] the test system is Escherichia coli. Nature of the assay: Antibacterial activity against Escherichia coli BL21(DE3) incubated overnight by agar disk diffusion clearance assay. In kind it is functional. Put shortly: as §2
Assay [5] concerns the target UDP-3-O-acyl-N-acetylglucosamine deacetylase (Escherichia coli K-12, UniProt P0A725, C63A). As to the kind of experiment: Inhibition of Escherichia coli LpxC C63A mutant using UDP-3-O-[(R)-3-hydroxymyristoyl]-N-acetylglucosamine substrate after 30 mins by fluorescence-bsed microplate assay.

Sequence of UDP-3-O-acyl-N-acetylglucosamine deacetylase (P0A725 whole entry C63A): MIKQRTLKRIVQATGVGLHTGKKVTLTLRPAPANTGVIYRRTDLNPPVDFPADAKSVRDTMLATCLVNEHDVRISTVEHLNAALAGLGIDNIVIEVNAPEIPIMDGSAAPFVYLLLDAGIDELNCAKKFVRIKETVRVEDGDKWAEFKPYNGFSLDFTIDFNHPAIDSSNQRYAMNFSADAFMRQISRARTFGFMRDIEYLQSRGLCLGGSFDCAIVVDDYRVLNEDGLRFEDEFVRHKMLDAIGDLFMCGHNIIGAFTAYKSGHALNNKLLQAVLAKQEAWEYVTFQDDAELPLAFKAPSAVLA

One may read the MIC as the smallest concentration in the dilution series that meets the test's criterion for growth inhibition. A low value points to inhibition by little substance. The term IC50 denotes the concentration at which inhibition is half-maximal. The low end stands for greater potency in that assay, the high end for weaker potency in that assay. By Ki is commonly meant the dissociation constant of the complex between target and ligand, obtained from inhibition or displacement. Read a low Ki as higher affinity. As to `O=C(NO)[C@@H](CO)OCc1ccc(C#Cc2ccccc2)cc1`, the MIC is 8 µM (≈ 2.49 µg/mL) with Escherichia coli [1] and 256 µM (≈ 79.7 µg/mL) against Escherichia coli [3]. For the same molecule, the results for the “diameter of the inhibition zone (DIZ)” value in the assay with Escherichia coli [2] and in the assay with Escherichia coli [4] were 17 mm and 10.3 mm, respectively. In addition, the midpoint of inhibition in assay [5], the IC50, lay at 1870 nM. In addition, affinity in assay [5] was put at a Ki of 260 nM.

Take `O=C(CO[C@H](CO)c1ccc(C#Cc2ccc(CN3CCOCC3)cc2)cc1)NO`: the minimal inhibitory concentration (MIC) was found to be 0.5 µM (≈ 0.205 µg/mL) in the assay with Escherichia coli [1] and 64 µM (≈ 26.3 µg/mL) with Escherichia coli [3]. This molecule also showed an IC50 in assay [5] of 690 nM. In assay [5], this molecule showed an inhibition constant Ki of 95 nM.

Regarding `O=C(CO[C@@H](CO)c1ccc(C#Cc2ccc(CN3CCOCC3)cc2)cc1)NO`, in the assay on Escherichia coli [1], the lowest concentration to inhibit growth (MIC) was 4 µM (≈ 1.64 µg/mL). Besides, the MIC against Escherichia coli [3] was above 256 µM. Moreover, in assay [5], the IC50 was found to be 198000 nM and affinity was put at a Ki of 27300 nM.

With `O=C(NO)[C@@H](CO)OCc1ccc(C#Cc2ccc(CN3CCOCC3)cc2)cc1`, the figures for the MIC against Escherichia coli [1] and against Escherichia coli [3] were 4 µM (≈ 1.64 µg/mL) and 128 µM (≈ 52.5 µg/mL), respectively. Besides, the “diameter of the inhibition zone (DIZ)” value in the assay with Escherichia coli [2] is 22 mm; in the assay on Escherichia coli [4], 12.3 mm. Besides, the midpoint of inhibition in assay [5], the IC50, lay at 1660 nM. For the same molecule, in assay [5], the Ki turned out to be 230 nM.

As to `O=C(NO)[C@H](CO)OCc1ccc(C#Cc2ccc(CN3CCOCC3)cc2)cc1`, the MIC with Escherichia coli [1] is 2 µM (≈ 0.821 µg/mL); in the assay with Escherichia coli [3], 64 µM (≈ 26.3 µg/mL). The “diameter of the inhibition zone (DIZ)” value in the assay with Escherichia coli [2] is on record as 25.8 mm; with Escherichia coli [4], 15.7 mm. Besides, half-maximal inhibition in assay [5] (IC50) was put at 2820 nM. Further, the affinity in assay [5], expressed as Ki, was 390 nM.

Regarding `O=C(CO[C@H](CO)c1ccc(C#Cc2ccccc2)cc1)NO`, the MIC with Escherichia coli [1] is 4 µM (≈ 1.25 µg/mL). This molecule came in with an MIC against Escherichia coli [3] of 256 µM (≈ 79.7 µg/mL). In assay [5], this molecule came in with an IC50 of 480 nM and a Ki of 66 nM.

For the molecule `O=C(COCc1ccc(C#Cc2ccccc2)cc1)NO`, the MIC turned out to be 4 µM (≈ 1.13 µg/mL) in the assay with Escherichia coli [1] and 128 µM (≈ 36 µg/mL) in the assay on Escherichia coli [3]. For the same molecule, the IC50 in assay [5] was above 200000 nM.

In turn, `O=C(NO)[C@H](CO)O[C@H](CO)c1ccc(C#Cc2ccc(CN3CCOCC3)cc2)cc1` came in with an MIC in the assay on Escherichia coli [1] of 4 µM (≈ 1.76 µg/mL). In the assay on Escherichia coli [3], this molecule returned an MIC above 256 µM. Moreover, in assay [5], the IC50 turned out to be 2600 nM and affinity was put at a Ki of 360 nM.

In turn, `O=C(CO[C@@H](CO)c1ccc(C#Cc2ccccc2)cc1)NO` came in with an MIC against Escherichia coli [1] of 32 µM (≈ 9.96 µg/mL). This molecule also had an MIC against Escherichia coli [3] of 256 µM (≈ 79.7 µg/mL). In assay [5], this molecule had an IC50 of 31600 nM and an inhibition constant Ki of 4400 nM.

With `O=C(NO)[C@H](CO)OCc1ccc(C#Cc2ccccc2)cc1`, the MIC stood at 4 µM (≈ 1.25 µg/mL) against Escherichia coli [1] and 128 µM (≈ 39.9 µg/mL) against Escherichia coli [3]. The “diameter of the inhibition zone (DIZ)” value in the assay on Escherichia coli [2] amounted to 20.7 mm; in the assay with Escherichia coli [4], 11.7 mm. In addition, in assay [5], the concentration for half-maximal inhibition (IC50) was determined as 1960 nM. For the same molecule, affinity in assay [5] was put at a Ki of 270 nM.

For `O=C(COCc1ccc(C#Cc2ccc(CN3CCOCC3)cc2)cc1)NO`, the MIC against Escherichia coli [1] was 1 µM (≈ 0.38 µg/mL); in the assay with Escherichia coli [3], 64 µM (≈ 24.3 µg/mL). In addition, in assay [5], half-maximal inhibition (IC50) was put at 10500 nM. The molecule also returned a Ki in assay [5] of 1450 nM.

Turning to `C[C@@H](O)[C@H](NC(=O)c1ccc(C#Cc2ccc(CN3CCOCC3)cc2)cc1)C(=O)NO`, the figures for the MIC with Escherichia coli [1] and in the assay on Escherichia coli [3] were 0.032 µM (≈ 0.014 µg/mL) and 1 µM (≈ 0.437 µg/mL), respectively.
